Laboratory results from ChEMBL document CHEMBL1157178, “Novel thiosemicarbazone derivatives as potential antitumor agents: Synthesis, physicochemical and structural properties, DNA interactions and antiproliferative activity” (Bioorg Med Chem, 2008).
The source made the active and inactive calls. The calls are words filed in the database; no cut-off is given here.

What was measured:
WI-38 = experiment: Antiproliferative activity against human WI38 cells after 72 hrs by MTT test; type: functional, cell-based; conditions: WI-38, 72 h
In short: (§1)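 Cells grown as monolayers in DMEM with 10% FBS, 2 mM L-glutamine, penicillin and streptomycin at 37 °C, 5% CO2. Seeded on day 0 at 1 · 10⁴/mL (HeLa, Hep-2, MiaPaCa-2, SW620), 2 · 10⁴/mL (MCF-7) or 3 · 10⁴/mL (WI 38). Five dilutions (10^-8 to 5 · 10^-6 mol/l), 72 h, MTT read-out. Quadruplicate, three experiments. IC50 by linear regression of percentage growth.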

MCF7 = experiment: Antiproliferative activity against human MCF7 cells after 72 hrs by MTT test; type: functional, cell-based; conditions: MCF7, 72 h; in short: as §1
MIA PaCa-2 = experiment: Antiproliferative activity against human MiaPaCa2 cells after 72 hrs by MTT test; type: functional, cell-based; conditions: MIA PaCa-2, 72 h; in short: as §1
DNA = experiment: Binding affinity to calf thymus DNA in aqueous solution at pH 7.0 by thermal denaturation; type: nucleic-acid assay; conditions: Bos taurus
In short: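 ct-DNA in sodium cacodylate buffer, pH 7.0, I = 0.05 mol dm^-3, concentration taken as phosphate. Compound added at r[compd]/[ct-DNA] = 0.3. Melting followed by absorbance at 260 nm, with ligand absorbance subtracted and curves normalized. Tm taken as the transition midpoint (first derivative or tangent method). ΔTm = Tm(complex) − Tm(free DNA), averaged over at least two runs.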

HEp-2 = experiment: Antiproliferative activity against human Hep2 cells after 72 hrs by MTT test; type: functional, cell-based; conditions: HEp-2, 72 h; in short: as §1
SW-620 = experiment: Antiproliferative activity against human SW620 cells after 72 hrs by MTT test; type: functional, cell-based; conditions: SW-620, 72 h; in short: as §1
HeLa = experiment: Antiproliferative activity against human HeLa cells after 72 hrs by MTT test; type: functional, cell-based; in short: as §1

SMILES | IC50 (WI-38) [µM] | IC50 (MCF7) [µM] | IC50 (MIA PaCa-2) [µM] | Activity (DNA) | IC50 (HEp-2) [µM] | IC50 (SW-620) [µM] | IC50 (HeLa) [µM]
NC(=S)N/N=C/c1ccccc1O | ≥ 5 | ≥ 5 | > 5 | inactive | ≥ 5 | > 5 | ≥ 5
NC(=S)N/N=C/c1c(O)ccc2ccccc12 | ≥ 5 | > 5 | > 5 |  | 0.2 | 4.7 | 0.2
CCN(CC)c1ccc(/C=N/NC(N)=S)c(O)c1 | 0.2 | 0.4 | > 5 |  | 0.9 | 3 | 2
COc1cccc(/C=N/NC(=S)Nc2ccccc2)c1O | 1.4 | 3 | 2.5 |  | 1.6 | 1.6 | 1.7
CCN(CC)c1ccc(/C=N/NC(=S)Nc2ccccc2)c(O)c1 | 0.3 | 1.2 | 0.2 | inactive | 0.3 | 0.6 | 0.7
Oc1ccccc1/C=N/NC(=S)Nc1ccccc1 | 1.3 | 4 | 2.4 | inactive | 2.4 | 2 | 1.5
